Compound activity deposited in PubChem BioAssay by several laboratories.
KCNK3 block: human KCNK3 channel inhibition, primary screen; O14649; CHO-KCNK3 thallium flux, FluxOR fluorescence; active compounds read low; B-score at 10 µM; actives 0.84% (n = 340,000); AID 602410;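 active = B-score under library mean minus 4 SD, starting fluorescence ratio at most library mean plus 5 SD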;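 also: more negative B-score means stronger inhibition of thallium flux through KCNK3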
Target sequence (O14649 whole entry, looked up): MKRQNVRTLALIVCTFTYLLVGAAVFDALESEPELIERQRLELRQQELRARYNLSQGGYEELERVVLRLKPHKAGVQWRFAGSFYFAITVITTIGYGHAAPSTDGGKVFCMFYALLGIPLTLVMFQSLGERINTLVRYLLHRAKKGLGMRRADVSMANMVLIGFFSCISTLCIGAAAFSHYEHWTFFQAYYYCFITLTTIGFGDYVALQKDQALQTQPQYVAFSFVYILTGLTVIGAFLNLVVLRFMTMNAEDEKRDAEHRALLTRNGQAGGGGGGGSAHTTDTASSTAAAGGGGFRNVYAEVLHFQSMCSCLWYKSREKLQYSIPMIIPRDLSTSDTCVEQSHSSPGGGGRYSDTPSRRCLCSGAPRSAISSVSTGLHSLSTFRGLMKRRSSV
KCNK9 inh: inhibitors of human KCNK9 two-pore domain potassium channel | AID 488922 | actives 1.2% (n = 310,000) | HEK293 KCNK9, FluxOR thallium flux fluorescence; active compounds read low | Q9NPC2 | B-score at 10 µM;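 active = ratio B-score over 3 SD below the library mean, with starting fluorescence within 5 SD of its mean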;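 also: negative B-score means less thallium flux so channel inhibition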
Target sequence (Q9NPC2 whole entry, looked up, the tested form may be a part): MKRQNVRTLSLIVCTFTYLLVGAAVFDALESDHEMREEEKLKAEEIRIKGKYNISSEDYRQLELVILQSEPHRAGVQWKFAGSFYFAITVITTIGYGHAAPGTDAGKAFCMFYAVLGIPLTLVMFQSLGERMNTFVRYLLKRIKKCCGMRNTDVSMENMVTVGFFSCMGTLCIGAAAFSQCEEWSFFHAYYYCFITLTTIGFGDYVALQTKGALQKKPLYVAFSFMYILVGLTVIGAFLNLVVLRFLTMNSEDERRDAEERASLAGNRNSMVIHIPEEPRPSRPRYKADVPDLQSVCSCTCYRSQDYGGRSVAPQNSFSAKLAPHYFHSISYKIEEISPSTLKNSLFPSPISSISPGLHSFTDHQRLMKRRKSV
KCNQ1 block: inhibitors of human KCNQ1 potassium channel. actives 1.3% (n = 310,000). AID 2642. CHO-K1 KCNQ1, FluxOR thallium flux fluorescence; active compounds read high. B-score at 10 µM;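 active = compounds whose thallium flux B-score, printed positive for inhibition, exceeds three library SD while starting fluorescence stays within three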;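 also: channel opened by potassium depolarization with thallium stimulus after 20 min compound exposure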
hERG protect: hERG (human) protection from proarrhythmic block. actives 0.51% (n = 310,000). CHO-hERG, FluxOR thallium flux, dofetilide IC70 present. activation (rescue from dofetilide block), less the hit threshold, % at 10 µM. AID 1511;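 active = activation above the mean of controls blocked by dofetilide plus 5 SD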;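 also: thallium influx through hERG after potassium depolarization seen as dye fluorescence rise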
KCNQ1 pot: potentiates or activates the human KCNQ1 potassium channel; P51787; CHO-K1 KCNQ1, thallium flux FluxOR fluorescence; active compounds read high; B-score at 10 µM; actives 0.35% (n = 310,000); AID 2648;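 active = fluorescence ratio B-score, a plate-corrected score, at least three library SD, with initial intensity B-score within 5 SD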
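Schedule – 37 °C overnight plating, 90-min dark dye load, 20-min compound pretreatment · System – stable KCNQ1 CHO-K1 line · Probe or stimulus – thallium- and potassium-containing depolarizing buffer · Measured by – kinetic FluxOR fluorescence, 10 s baseline plus 110 s post-stimulus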
KCC2 mod: modulators of human KCC2 chloride dependent transport. Q9H2X9. KCC2 cells, thallium flux FluoZin-2 fluorescence. B-score of Tl+ flux slope (higher = more flux/activation; lower = inhibition) at 10 µM. actives 2.2% (n = 190,000);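 active = thallium flux slope and its plate-corrected score both differing from the plate sample mean at a set confidence after two filtering rounds, in either direction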;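 also: slope of fluorescence scaled to starting intensity during 10 to 20 s after thallium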
KCNQ1 inh valid: human KCNQ1 channel inhibition, validation assay. shares compounds with KCNQ1 block. inhibition, % at 10 µM. KCNQ1 cell line, FluxOR thallium flux fluorescence. AID 588353. actives 93% (n = 1,600);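 active = primary screen active, with duplicate mean exceeding buffer control mean plus 3 SD of buffer wells, cut at about 28% in these data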;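 also: 0% = buffer control ratio and 100% = XE991 inhibitor control ratio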
CHO KCNQ1 ctr: counter-screen for KCNQ1 inhibitors: effect in parental CHO cells; shares compounds with KCNQ1 block; parental CHO-K1, FluxOR thallium flux fluorescence ratio; active compounds read low; zero means no signal rise above baseline; fluorescence ratio (Tl flux) at 10 µM; actives 21% (n = 1,600); AID 588366;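 active = mean of duplicate thallium-flux fluorescence ratios in parental host cells more than 5 SD below the buffer control mean, cut at about 0.38 in these data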;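 also: ratio is peak minus minimum fluorescence divided by baseline fluorescence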
KCNQ1 ephys val: confirmation of human KCNQ1 potassium channel inhibitors by electrophysiology. shares compounds with KCNQ1 block. KCNQ1-CHO cells, automated patch clamp current. calls only at 10 µM. actives 20% (n = 490);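 active = KCNQ1 current drop exceeding 3 SD of negative control wells, seen in both duplicate runs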;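 also: steady state current during a 2 s step from -80 to +40 mV; negative values mean current inhibition and positive values mean potentiation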
KCNQ2 spec: KCNQ1 inhibitor that also blocks rat KCNQ2 channel | KCNQ2 cells, FluxOR thallium flux fluorescence | shares compounds with KCNQ1 block | actives 71% (n = 1,600) | inhibition, % at 10 µM;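 active = mean percent inhibition of the KCNQ2 thallium signal more than 5 SD above the buffer-only control wells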;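 also: KCNQ2 expressed in CHO cells; 0% = buffer control wells and 100% = XE-991 inhibitor control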
KCNQ1-KCNE1 inh: KCNQ1 inhibitor that also blocks human KCNQ1/KCNE1 channel | AID 652147 | KCNQ1/KCNE1 cells, FluxOR thallium flux fluorescence | actives 77% (n = 1,600) | shares compounds with KCNQ1 block | inhibition, % at 10 µM;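 active = mean percent inhibition of duplicate wells above the buffer-only control mean plus 3 SD of those controls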;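 also: 0% = buffer only wells and 100% = XE-991 inhibitor control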
* hit, by the source's call; i = inactive; . = not tested or not shown; + = active, no number. Sampled rows, rich in hits. Any-hit rate of the full collection: about 4.1%.

SMILES | KCNK3 block | KCNK9 inh | KCNQ1 block | hERG protect | KCNQ1 pot | KCC2 mod | KCNQ1 inh valid | CHO KCNQ1 ctr | KCNQ2 spec | KCNQ1-KCNE1 inh | others
C=CCn1c(=O)c2c(nc(-n3nc(C)cc3C)n2C)n(C)c1=O | i | i | i | -1 | i | . | . | . | . | .
CC(C)NC(=O)c1ccc2c(=O)n(C3CCCC3)c(=S)[nH]c2c1 | i | i | i | -7 | i | 1.3 | . | . | . | .
Cc1ccc(NC(=O)CSc2ncnc3ccccc23)cc1S(=O)(=O)N1CCCCCC1 | i | i | 6* | -13 | i | -1.4 | 118* | 0.4 | 127%* | 106%* | KCNQ1 ephys val=i
O=C1C(Cl)=C(N2CCCCCC2)C(=O)N1c1ccc(Br)cc1 | i | i | 6* | -9 | i | . | 85* | 0.4 | 101%* | 100%*
CC1CC(C)CN(C(=O)C(C)N2CCN(S(=O)(=O)c3cccs3)CC2)C1 (stereo not drawn) | i | . | . | . | . | . | . | . | . | .
CC(=O)c1cccc(NC(=O)N2CCCC2C(=O)NCc2ccc3c(c2)OCO3)c1 (stereo not drawn) | i | i | 7* | -7 | i | . | 0 | 0.48 | i | i
CC(=O)c1c(C)[nH]c(C(=O)Nc2ccc(C)c(S(=O)(=O)N(C)C)c2)c1C | i | i | i | -6 | i | . | . | . | . | .
O=C(O)C1CC=CCC1C(=O)Nc1ccc2c(c1)CCC2 (stereo not drawn) | i | i | 6* | -7 | i | . | 0 | 0.51 | i | i
COc1ccc(-c2csc(-c3[nH]cnc3N)n2)cc1 | i | i | i | -17 | i | -1.1 | . | . | . | .
COC(=O)c1nn(Cc2ccccc2)c(=O)c2ccccc12 | i | i | i | 0 | i | -0.037 | . | . | . | .
Fc1ccc(NC(=S)Nc2cccnc2)cc1Cl | i | i | 8* | -13 | i | 1.2 | 66* | 0.47 | i | 34%*
O=C(c1ccc(Cl)cc1[N+](=O)[O-])N(Cc1ccccc1)Cc1ccccc1 | . | i | i | -14 | i | -1.5 | . | . | . | .
CCCOc1ccc(C(=O)N/N=C/c2c[nH]c3ccc(Br)cc23)cc1 | i | i | i | -8 | i | . | . | . | . | .
O=C(CCc1ccccc1)Nc1cc(Cl)ccc1O | i | i | 9* | -8 | i | 0.18 | 63* | 0.47 | i | 90%*
Fc1ccc2[nH]c3c(NCc4ccccc4)ncnc3c2c1 | i | i | 7* | -24 | i | . | 150* | 0.4 | 73%* | 76%* | KCNQ1 ephys val=i
Oc1ccc(-c2nc3ccccc3nc2-c2ccccc2)cc1 | i | i | 7* | -13 | i | . | 84* | 0.38* | 71%* | 110%*
CCn1nc(NS(=O)(=O)c2ccc([N+](=O)[O-])cc2)c2cc3ccccc3nc21 | i | i | i | -8 | i | . | . | . | . | .
O=[N+]([O-])c1cccc(-c2nc(-c3ccccc3)c(-c3cccs3)[nH]2)c1 | i | i | i | -3 | i | . | . | . | . | .
Cc1csc(NC(=O)Nc2cccc(Cl)c2)n1 | i | i | 6* | -5 | i | 0.8 | 70* | 0.52 | i | 93%*
CCCCCNC(=O)c1cccc(S(=O)(=O)N2CC3(C)CC2CC(C)(C)C3)c1 (stereo not drawn) | i | i | 7* | -13 | i | . | 86* | 0.5 | i | 88%*
COc1ccccc1NC(=O)CN1CCC(n2c(C)nc3cc(F)ccc32)CC1 | i | i | 8* | -13 | i | -1.3 | 116* | 0.44 | 97%* | 98%* | KCNQ1 ephys val=i
COc1ccc(C)cc1Nc1n[n+](-c2ccccc2)c(-c2ccc(N(C)C)cc2)s1 | i | -7.2* | 15* | -34 | i | . | + | 0.22* | i | i
COc1ccc(NC(=S)Nc2cccc(C(F)(F)F)c2)c(C)c1 | i | i | 8* | -5 | i | 0.16 | 99* | 0.49 | 100%* | 60%* | KCNQ1 ephys val=i
CC1C=Cc2ccccc2N1C(=O)c1ccccc1 (stereo not drawn) | i | i | i | -6 | i | 0.12 | . | . | . | .
CCOc1ccc(-c2nc(C#N)c(N3CCN(C)CC3)o2)cc1 | i | i | i | -7 | i | . | . | . | . | .
SMILES | KCNK3 block | KCNK9 inh | KCNQ1 block | hERG protect | KCNQ1 pot | KCC2 mod | KCNQ1 inh valid | CHO KCNQ1 ctr | KCNQ2 spec | KCNQ1-KCNE1 inh | others
CCc1c(C)nc2nc(SCc3ccccc3Cl)[nH]n2c1=O | i | i | 9* | -12 | i | . | 85* | 0.48 | 69%* | 34%*
Cc1ccc(OCC(O)Cn2c(=N)n(Cc3ccccc3)c3ccccc32)cc1 (stereo not drawn) | i | i | 8* | -28 | i | . | 78* | 0.41 | 93%* | 36%*
Cc1ccc(NC(=O)CN(C)C(=O)CSc2nnc(N)s2)cc1 | i | . | . | . | . | . | . | . | . | .
Cc1cccc(C)c1OCc1cc(C(=O)N2CCC(c3ccncc3)CC2)no1 | i | i | 7* | -22 | i | . | 113* | 0.52 | 69%* | 35%* | KCNQ1 ephys val=i
C[C@H](CO)N1C[C@H](C)[C@@H](CN(C)Cc2ccncc2)Oc2ccc(NC(=O)Cn3cnnn3)cc2C1=O | i | . | . | . | . | . | . | . | . | .
Cc1cccc(-c2noc(CN(C)S(=O)(=O)c3cc(Cl)ccc3Cl)n2)c1 | i | -8* | 8* | -7 | i | . | + | 0.35* | i | i
COc1ccc(C(=O)CSc2nnc(Cc3ccccc3)o2)cc1 | i | i | i | 2 | i | -2.9 | . | . | . | .
CC[C@@]1(O)C(=O)OCc2c1cc1n(c2=O)Cc2cc3c(CN(C)C)c(O)ccc3nc2-1 | i | i | 32* | -49 | i | . | + | 0.017* | i | i
O=C1CC(Cc2ccccc2)C(=O)N1CCc1ccc2c(c1)OCO2 (stereo not drawn) | i | i | i | -5 | i | -1.8 | . | . | . | .
COc1cccc(-n2c(SCC(=O)Nc3cc(C)on3)nc3c([nH]c4ccccc43)c2=O)c1 | i | i | i | -10 | i | -0.56 | . | . | . | .
CSc1cccc(NC(=O)c2nnn(CC(=O)Nc3cc(C)cc(C)c3)c2N)c1 | i | i | i | -8 | i | . | . | . | . | .
